Several values for one entry are separate records, joined by “and”; a condition that tells them apart may be missing. Equal values may be shown once.
Columns and labels:
[1] = system: HD-MB03 and DAOY medulloblastoma cell lines; test: cell proliferation analysis; type: cell-based, human; conditions: 72 h; for effect of combination on efficacy of CDDP in reducing cell viability: compound 10 µM + cis-Pt 1.8 µM, both MB cell lines
[2] = system: HuTuP192 primary glioblastoma cells; test: cell proliferation analysis; type: cell-based, human; conditions: 72 h; for effect of combination on the effect of TMZ: compound 10 µM + TMZ 500 µM, HuTuP192
[3] = system: HuTuP108 primary glioblastoma cells; test: cell proliferation analysis; type: cell-based, human; conditions: 72 h; for effect of combination on the effect of TMZ: compound 10 µM + TMZ 500 µM
hCA I = hCA I (Homo sapiens, UniProt P00915); test: stopped-flow CO2 hydrase assay, hCA I; type: biochemical; conditions: stopped flow technique, mean from three assays
Chain of hCA I (P00915 whole entry): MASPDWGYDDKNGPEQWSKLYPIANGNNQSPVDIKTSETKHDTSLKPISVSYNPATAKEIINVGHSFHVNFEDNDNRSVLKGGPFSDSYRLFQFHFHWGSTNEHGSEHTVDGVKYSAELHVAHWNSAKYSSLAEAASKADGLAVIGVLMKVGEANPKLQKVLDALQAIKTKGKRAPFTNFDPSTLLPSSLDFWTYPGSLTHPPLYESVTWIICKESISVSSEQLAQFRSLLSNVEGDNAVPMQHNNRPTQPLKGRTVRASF

hCA II = hCA II (Homo sapiens, UniProt P00918); test: stopped-flow CO2 hydrase assay, hCA II; type: biochemical; conditions: stopped flow technique, mean from three assays
hCA IV = hCA IV (Homo sapiens, UniProt P22748); test: stopped-flow CO2 hydrase assay, hCA IV; type: biochemical; conditions: stopped flow technique, mean from three assays
Chain of hCA IV (P22748 19-284 limits assumed): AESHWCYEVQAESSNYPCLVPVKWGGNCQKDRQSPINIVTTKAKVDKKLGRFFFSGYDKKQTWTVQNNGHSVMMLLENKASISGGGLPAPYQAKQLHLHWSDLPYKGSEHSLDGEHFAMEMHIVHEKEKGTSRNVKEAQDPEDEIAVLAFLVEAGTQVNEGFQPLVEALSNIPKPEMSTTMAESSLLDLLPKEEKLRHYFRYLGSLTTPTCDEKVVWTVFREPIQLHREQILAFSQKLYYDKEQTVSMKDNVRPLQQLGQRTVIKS

[4] = cytotoxicity in resting peripheral blood lymphocytes; type: cell-based; conditions: human
hCA IX = hCA IX (Homo sapiens, UniProt Q16790); test: biochemical; type: biochemical; conditions: for Ki: KI hCA IX, stopped flow technique, mean from three assays; for Selectivity index I/IX: ratio KI hCA I / KI hCA IX; for Selectivity index II/IX: ratio KI hCA II / KI hCA IX; for Selectivity index IV/IX: ratio KI hCA IV / KI hCA IX
hCA XII = hCA XII (Homo sapiens, UniProt O43570); test: stopped-flow CO2 hydrase assay, hCA XII; type: biochemical; conditions: for Ki: KI hCA XII, stopped flow technique, mean from three assays; for Selectivity index I/XII: ratio KI hCA I / KI hCA XII; for Selectivity index II/XII: ratio KI hCA II / KI hCA XII; for Selectivity index IV/XII: ratio KI hCA IV / KI hCA XII
Chain of hCA XII (O43570 25-354): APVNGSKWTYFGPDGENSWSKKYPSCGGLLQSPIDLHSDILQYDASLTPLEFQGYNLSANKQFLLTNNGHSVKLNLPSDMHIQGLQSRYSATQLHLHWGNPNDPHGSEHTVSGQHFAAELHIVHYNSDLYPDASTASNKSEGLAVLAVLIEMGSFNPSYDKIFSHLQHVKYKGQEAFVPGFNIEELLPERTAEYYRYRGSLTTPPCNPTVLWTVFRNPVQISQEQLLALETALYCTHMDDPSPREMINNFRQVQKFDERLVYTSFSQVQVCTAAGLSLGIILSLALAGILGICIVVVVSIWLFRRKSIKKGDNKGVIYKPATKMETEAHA

[5] = system: HuTuP108 GBM primary cells; test: apoptosis assay; type: cell-based, human; conditions: 72 h; for apoptotic cells in combination with TMZ: 10 µM + TMZ 500 µM, HuTuP108, vs single treatments; for induction of apoptosis: 10 µM alone, HuTuP108
How it was run: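 Patient-derived primary glioblastoma cells on fibronectin-coated plates in DMEM/F12 with 10% BIT9500, 20 ng/mL bFGF and 20 ng/mL EGF, held at 2% O2/5% CO2. Seeded at 10 000 cells/well, dosed 24 h later for 72 h. Annexin V–FITC/PI staining for 15 min in the dark at room temperature, then flow cytometry (FL1 525 nm/40, FL3 620 nm/20) on the whole population. Mean ± SE of three independent experiments.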

HD-MB03 cells = test: apoptosis assay; type: cell-based, human; conditions: 72 h; for apoptotic cells in combination with cis-Pt: 10 µM + cis-Pt 1.8 µM, HD-MB03, vs single treatments; for induction of apoptosis (apoptotic cells): 10 µM alone, HD-MB03
How it was run: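 HD-MB03 medulloblastoma cells grown in RPMI 1640 with 10% FBS, 1% glutamine and 1% penicillin–streptomycin, kept at 2% O2/5% CO2. Seeded at 10 000 cells/well, treated after 24 h, exposed 72 h. Stained 15 min in the dark at room temperature with Annexin V–FITC (FL1, 525 nm/40) and PI (FL3, 620 nm/20). Whole population analysed by flow cytometry. Mean ± SE, three independent experiments.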

Compound	Ki (hCA I)	Ki (hCA II)	Ki (hCA IV)	GI50 at 72 h [4]	Ki (hCA IX)	Selectivity index I/IX (hCA IX)	Selectivity index II/IX (hCA IX)	Selectivity index IV/IX (hCA IX)	Ki (hCA XII)	Selectivity index I/XII (hCA XII)	Selectivity index II/XII (hCA XII)	Selectivity index IV/XII (hCA XII)	other results
[NH2][Pt]([NH2])([Cl])[Cl] [CDDP, cisplatin, reference compound]	–	–	–	–	–	–	–	–	–	–	–	–	viability reduction by CDDP alone ([1]; CDDP concentration used for combination (cis-Pt 1.8 µM)): around 50%
NS(=O)(=O)c1ccc(Nc2nc3nccc(-c4c(F)ccc(F)c4F)n3n2)cc1 [Compound 1j, 4-((7-(2,3,6-Trifluorophenyl)-[1,2,4]triazolo[1,5-a]pyrimidin-2-yl)amino)benzenesulfonamide]	496 nM	13.9 nM	662 nM	> 10000 nM	8.6 nM	57.7	1.6	77.0	5.4 nM	91.9	2.6	123	effect of combination on the effect of TMZ [2]: did not significantly improve the effect of TMZ; effect of combination on the effect of TMZ [3]: did not significantly improve the effect of TMZ; effect of combination on efficacy of CDDP in reducing cell viability [1]: significantly improved the efficacy of CDDP; apoptotic cells in combination with TMZ [5]: significant increase in the percentage of apoptotic cells; induction of apoptosis [5]: ineffective; apoptotic cells in combination with cis-Pt (HD-MB03 cells): significant increase in the percentage of apoptotic cells; induction of apoptosis (apoptotic cells) (HD-MB03 cells): about 25%
NS(=O)(=O)c1ccc(Nc2nc3nccc(-c4ccccc4Cl)n3n2)cc1 [Compound 1m, 4-((7-(2-Chlorophenyl)-[1,2,4]triazolo[1,5-a]pyrimidin-2-yl)amino)benzenesulfonamide]	9150 nM	155 nM	6480 nM	> 10000 nM	14.8 nM	618	10 and 10.5	438	16.9 nM	541	9.2	384	effect of combination on the effect of TMZ [2]: did not significantly improve the effect of TMZ; effect of combination on the effect of TMZ [3]: did not significantly improve the effect of TMZ; effect of combination on efficacy of CDDP in reducing cell viability [1]: significantly improved the efficacy of CDDP
NS(=O)(=O)c1ccc(Nc2nc3nccc(-c4ccccc4[N+](=O)[O-])n3n2)cc1 [Compound 1s, 4-((7-(2-Nitrophenyl)-[1,2,4]triazolo[1,5-a]pyrimidin-2-yl)amino)benzenesulfonamide]	8450 nM	77.1 nM	3980 nM	–	20.4 nM	414	3.8	195	48.9 nM	173	1.6	81.4	–
Cc1ccc(-c2ccnc3nc(Nc4ccc(S(N)(=O)=O)cc4)nn23)cc1 [Compound 1t, 4-((7-(p-Tolyl)-[1,2,4]triazolo[1,5-a]pyrimidin-2-yl)amino)benzenesulfonamide]	1470 nM	64 nM	2290 nM	–	41.5 nM	35.5	1.5	55.1	61.2 nM	24.0	1.0	37.4	–
Cc1cccc(-c2ccnc3nc(Nc4ccc(S(N)(=O)=O)cc4)nn23)c1 [Compound 1u, 4-((7-(m-Tolyl)-[1,2,4]triazolo[1,5-a]pyrimidin-2-yl)amino)benzenesulfonamide]	1400 nM	55.2 nM	4850 nM	–	26.2 nM	53.5	2.1	185	70.2 nM	20.0	0.8	69.0	–
Cc1ccccc1-c1ccnc2nc(Nc3ccc(S(N)(=O)=O)cc3)nn12 [Compound 1v, 4-((7-(o-Tolyl)-[1,2,4]triazolo[1,5-a]pyrimidin-2-yl)amino)benzenesulfonamide]	2680 nM	42.8 nM	8820 nM	–	4.7 nM	570	9.1	1877	30.4 nM	88.1	1.4	290	–
COc1ccc(-c2ccnc3nc(Nc4ccc(S(N)(=O)=O)cc4)nn23)cc1 [Compound 1w, 4-((7-(4-Methoxyphenyl)-[1,2,4]triazolo[1,5-a]pyrimidin-2-yl)amino)benzenesulfonamide]	1630 nM	89.6 nM	2000 nM	–	50.8 nM	32.0	1.8	39.4	39.8 nM	40.9	2.2	50.3	–
COc1cccc(-c2ccnc3nc(Nc4ccc(S(N)(=O)=O)cc4)nn23)c1 [Compound 1x, 4-((7-(3-Methoxyphenyl)-[1,2,4]triazolo[1,5-a]pyrimidin-2-yl)amino)benzenesulfonamide]	1060 nM	33.8 nM	559 nM	> 10000 nM	5.1 nM	207	6.6	110	12.5 nM	84.5	2.7	44.8	decrease in viability ([2]; 10 µM, HuTuP192, hypoxic conditions): most potent; effect of combination on efficacy of CDDP in reducing cell viability [1]: significantly improved the efficacy of CDDP
COc1ccccc1-c1ccnc2nc(Nc3ccc(S(N)(=O)=O)cc3)nn12 [Compound 1y, 4-((7-(2-Methoxyphenyl)-[1,2,4]triazolo[1,5-a]pyrimidin-2-yl)amino)benzenesulfonamide]	2200 nM	72.9 nM	6320 nM	> 10000 nM	11 nM	200	6.6	575	31.6 nM	69.5	2.3	200	effect of combination on the effect of TMZ [2]: did not significantly improve the effect of TMZ; effect of combination on the effect of TMZ [3]: did not significantly improve the effect of TMZ
CCOc1ccc(-c2ccnc3nc(Nc4ccc(S(N)(=O)=O)cc4)nn23)cc1 [Compound 1z, 4-((7-(4-Ethoxyphenyl)-[1,2,4]triazolo[1,5-a]pyrimidin-2-yl)amino)benzenesulfonamide]	2260 nM	69.3 nM	3650 nM	–	43.5 nM	51.9	1.6	83.9	55.2 nM	40.9	1.2	66.1	–
NS(=O)(=O)c1ccc(NC(=O)Nc2ccc(F)cc2)cc1 [SLC-0111, reference compound]	–	–	–	> 10000 nM	–	–	–	–	–	–	–	–	apoptotic cells in combination with TMZ [5]: did not cause any increase in cytotoxicity; induction of apoptosis [5]: did not significantly induce apoptosis; apoptotic cells in combination with cis-Pt (HD-MB03 cells): did not cause any increase in cytotoxicity; induction of apoptosis (apoptotic cells) (HD-MB03 cells): did not significantly induce apoptosis
Cn1nnc2c(C(N)=O)ncn2c1=O [TMZ, temozolomide, reference compound]	–	–	–	–	–	–	–	–	–	–	–	–	response of cells to TMZ ([3]; TMZ 500 µM): resistant

— paper PMC10586084 (Journal of Enzyme Inhibition and Medicinal Chemistry, 2023)
